M4 ag: CHRM4 agonism in calcium assay | P08173 | CHO-K1 hM4/Gqi5, Fluo-8 calcium fluorescence; vehicle 0%, full acetylcholine response 100% | activation, % at 3 µM | actives 0.14% (n = 360,000) | AID 624127;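 active = activation above the run mean over all test wells plus 3 SD, cut at about 32% in these data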;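 note: peak over basal fluorescence ratio per well then scaled between controls; 0% = DMSO wells and 100% = acetylcholine at EC100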
Target sequence (P08173 whole entry, looked up): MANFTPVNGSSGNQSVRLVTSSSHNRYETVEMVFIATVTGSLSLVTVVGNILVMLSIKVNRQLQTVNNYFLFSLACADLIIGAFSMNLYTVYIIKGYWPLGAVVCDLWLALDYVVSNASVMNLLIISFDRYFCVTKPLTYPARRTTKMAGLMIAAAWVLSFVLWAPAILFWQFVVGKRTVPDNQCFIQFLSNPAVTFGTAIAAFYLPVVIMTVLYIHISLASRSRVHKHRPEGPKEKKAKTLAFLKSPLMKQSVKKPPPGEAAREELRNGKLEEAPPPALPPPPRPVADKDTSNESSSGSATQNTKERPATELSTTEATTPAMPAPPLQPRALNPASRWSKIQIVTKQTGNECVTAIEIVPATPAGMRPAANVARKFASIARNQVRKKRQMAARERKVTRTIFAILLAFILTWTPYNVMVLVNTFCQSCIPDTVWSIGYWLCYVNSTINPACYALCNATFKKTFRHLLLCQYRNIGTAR
CHRM4 PAM: CHRM4 positive allosteric modulation. CHO-K1 hM4/Gqi5, Fluo-8 calcium fluorescence, ACh EC20; 0% = ACh EC20, 100% = maximal ACh. activation, % at 3 µM. actives 0.4% (n = 360,000);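 active = activation above its plate's cutoff, the mean activation of sample wells plus 3 SD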
M4 antag: CHRM4 antagonism in calcium assay. actives 0.73% (n = 360,000). AID 624125. CHO-hM4 cells, ACh EC80, Fluo-8 calcium fluorescence. P08173. inhibition, % at 3 µM;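 active = inhibition above its plate's cutoff, the mean inhibition of sample wells plus 3 SD, cut at about 27% in these data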;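 note: 0% = acetylcholine EC80 with DMSO and 100% = DMSO without agonist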
CHRM5 agonist: agonists of human muscarinic M5 receptor (CHRM5). P08912. CHO-K1 hM5 cells, Fluo-8 calcium fluorescence; 0% DMSO wells, 100% maximal acetylcholine response. activation, % at 3 µM. actives 0.19% (n = 360,000). AID 624037;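 active = activation above the run's mean over test compounds plus 3 SD, cut at about 23% in these data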;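 note: signal is peak over basal fluorescence ratio across the kinetic read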
CHRM5 antagonist: blocks acetylcholine activation of human M5 receptor | P08912 | CHO-hM5 cells, Fluo-8 calcium fluorescence, ACh EC80 | inhibition, % at 3 µM | actives 0.59% (n = 360,000) | AID 624040;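 active = inhibition above a per-plate cutoff, the mean of that plate's test compounds plus 3 SD, cut at about 27% in these data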;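 note: 0% = acetylcholine EC80 with DMSO and 100% = DMSO without agonist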
CHRM5 PAM: positive allosteric modulators of human muscarinic M5 receptor. CHO-K1 hM5, Fluo-8 calcium, ACh EC20 PAM; 0% = ACh EC20, 100% = ACh EC100. activation, % at 3 µM. actives 0.3% (n = 360,000);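 active = activation above the run cutoff, the mean activation of all test compounds plus 3 SD, cut at about 18% in these data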
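Measured by: Fluo-8 calcium fluorescence; material: human M5 receptor in CHO-K1 cells; schedule: Post-acetylcholine fluorescence recording 140 s; benchmarks: low control EC20 acetylcholine (0%), high control EC100 acetylcholine (100%); read-out: Max/basal fluorescence ratio as % of EC20–EC100 ACh window; compound: single dose, 3 µM nominal final test concentration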
* hit, by the source's call. An excerpt weighted towards active compounds, which were near 1.9% of everything screened.

SMILES	M4 ag	CHRM4 PAM	M4 antag	CHRM5 agonist	CHRM5 antagonist	CHRM5 PAM
c1ccc(-c2noc(-c3ccno3)n2)nc1	0	17	-18	-1	2	4
CCc1ccccc1NC(=S)N(Cc1cccc(C)c1)c1cccnc1	1	-4	0	-17	18	-2
CC(NC(=O)c1ccccc1Br)c1nnc(SCC(=O)NC2=NCCS2)n1C (centres undefined)	0	1	0	-2	19	-2
COC(=O)CS(=O)(=O)c1nnc([C@H](Cc2ccccc2)NC(=O)OC(C)(C)C)o1	4	-7	77*	5	4	8
CC1(C)CCN2CCC(C)(C)c3c(O)ccc1c32	30	-13	26	95*	41*	-16
COc1ccccc1NC(=O)COC(=O)c1c(C)nn(-c2ccccc2)c1C	17	-1	6	0	17	-31
CCN(CC)CCOC(=O)c1ccc(NC(=O)c2ccc(Cl)c(S(=O)(=O)N3CCCCCC3)c2)cc1	5	-21	36*	-17	37*	-33
O=C(C[C@@H]1C=C[C@@H](NC(=O)C2CC2)[C@@H](CO)O1)NCc1ccccc1Cl	2	14	-3	3	-6	11
COc1ccc(-n2nc3c(c2NC(=O)c2ccc(Br)o2)CS(=O)(=O)C3)cc1	4	24*	6	-3	4	-1
Cc1cccnc1C(NC(=O)C1CCN(Cc2ccc(Oc3ccccc3)cc2)CC1)c1ccccc1 (centres undefined)	3	-13	29*	-3	16	-19
Cc1ccc2c(c1C)NC(=O)C21N2CCCC2C(C(=O)c2ccc3ccccc3c2)C12C(=O)Nc1ccccc12 (centres undefined)	0	11	3	8	6	19*
CCc1nnc(NC(=O)c2cc(-c3ccccn3)nc3ccccc23)s1	1	19*	-2	5	5	2
CC(=O)NCc1ccc(C(=O)O)cc1	0	7	2	2	-1	1
c1ccc(-c2nc3ccccn3c2NCc2ccc3c(c2)OCO3)cc1	12	-11	-12	1	11	-21
COc1ccc(CCN2C(=O)C(Oc3ccccc3C)C2c2ccc3c(c2)OCO3)cc1 (centres undefined)	5	-11	-1	1	13	3
CSc1ccc(/C=C(/NC(=O)c2ccc(C)cc2)C(=O)Nc2cccc(C)c2)cc1	0	2	6	-1	2	-2
COc1cccc(-c2csc(N3CCN(C(=O)Nc4ccc(Cl)cc4)CC3)n2)c1	13	-21	20	-4	28*	-34
O=C(Nc1ccc(F)c(Cl)c1)Nc1nnc([C@H]2C[C@H](O)[C@@H](CO)O2)s1	0	9	-4	-1	0	4
N#Cc1c(N)c(C#N)c(-c2ccc3c(c2)OCO3)c2c1CCCC2	0	39*	1	-3	-18	23*
C=CCSc1nnc2nc3c(nn12)c1cc(C)ccc1n3CC=C	1	10	-21	-2	-11	41*
O=c1oc2ccccc2n1CCCCCn1c(=O)oc2ccccc21	2	-6	9	-5	2	-6
Cc1csc(SCC(=O)Nc2sc3c(c2C#N)CCC3)n1	-1	4	4	0	-3	5
CCN(CC)CC(=O)N1c2ccccc2Sc2ccc(Cl)cc21	0	-18	85*	-17	97*	-49
C[C@H]1CN([C@@H](C)CO)C(=O)c2cccc(NC(=O)Nc3ccc(F)cc3)c2O[C@@H]1CN(C)Cc1ccc(C(=O)O)cc1	0	-2	8	0	11	-4
CCNc1nc(NC#N)nc(SCC(=O)OCC)n1	0	-2	-3	-3	1	-4
SMILES	M4 ag	CHRM4 PAM	M4 antag	CHRM5 agonist	CHRM5 antagonist	CHRM5 PAM
O=C(Nc1cccc(NC(=O)c2ccccc2Cl)c1)c1ccco1	8	0	-9	-1	-2	-2
COc1cc(-c2noc(C3CCCN(C(=O)c4ccccc4)C3)n2)cc(OC)c1OC (centres undefined)	0	14*	-11	7	-22	-1
O=C(Nc1ccc(Br)cc1)C1CCCC1	0	-2	-3	3	-5	6
COC(=O)[C@@]1(Sc2ccc(C)cc2)CC(=O)N(c2ccccc2)[C@@H]1c1ccccc1	18	-13	40*	-2	30*	-22
O=C(Nc1ccccc1)OCc1cncs1	6	6	2	-1	-2	18*
CCCCn1c(Cc2ccccc2)n[nH]c1=S	0	-28	83*	-7	39*	-19
CCOc1ccc(NS(=O)(=O)c2ccc(NC(=S)NC(=O)CC(C)C)cc2)cc1	13	5	9	10	20	-3
CCN(CC)c1ccc(C=C2C(=O)OC(c3ccccc3)OC2=O)cc1 (centres undefined)	2	8	-1	-2	12	-8
Nc1[nH]c(C(=O)c2ccccc2)c(-c2cccnc2)c1C(=O)NC1CCCCC1	1	7	-6	2	-1	-4
O=C(NCc1cccs1)c1ccc(N2CCCC2=O)cc1	1	1	13	-2	6	22*
CC1OC(CC(=O)O)CC2=C1C(=O)c1c(O)cccc1C2=O (centres undefined)	6	8	36*	23	49*	0
CC(=O)c1sc2nc(-c3ccc(C)cc3)c3c(c2c1N)CCCC3	-1	-12	-3	-2	4	-2
O=C(Nc1ccc(NC(=O)c2ccco2)nc1)c1cccnc1	4	21*	-9	-2	-8	8
Cc1csc(=O)n1CC(=O)OCc1nnc(-c2ccc([N+](=O)[O-])cc2)o1	2	23*	-12	3	9	3
O=C(O)c1ccccc1NS(=O)(=O)c1cccc(NS(=O)(=O)c2cc(Br)ccc2Br)c1	0	7	-15	0	-3	10
Cc1ccc(-c2c(C(=O)N/N=C/c3cccs3)nnn2-c2nonc2N)cc1	5	4	-3	17	-4	5
COc1ccc(-c2cc(C(=O)N3CCCCCC3)c3ccccc3n2)c(OC)c1	12	-6	9	1	7	-16
Cc1ccc(OCC(O)CN2C(=O)NC(C)(C)C2=O)c(C)c1 (centres undefined)	3	19*	-7	4	0	8
Cc1ccc(OCCC(=O)OCC(=O)c2c(N)n(CC(C)C)c(=O)n(C)c2=O)cc1	16	-10	0	3	16	-28
COc1ccc(CNC(=O)C2CCN(S(=O)(=O)c3ccc4c(c3)C(C)(C)C(=O)N4C)CC2)cc1	-3	-21	101*	0	0	-5
